Measurements published in ChEMBL document CHEMBL1165949, “Dammaranes from Gynostemma pentaphyllum and synthesis of their derivatives as inhibitors of protein tyrosine phosphatase 1B” (Bioorg Med Chem, 2010).

Assays:
[1] = biological target: T1, Tyrosine-protein phosphatase non-receptor type 1 (Homo sapiens, UniProt P18031); assay: Inhibition of PTP1B by pNPP hydrolase assay
T1 sequence (P18031 whole entry): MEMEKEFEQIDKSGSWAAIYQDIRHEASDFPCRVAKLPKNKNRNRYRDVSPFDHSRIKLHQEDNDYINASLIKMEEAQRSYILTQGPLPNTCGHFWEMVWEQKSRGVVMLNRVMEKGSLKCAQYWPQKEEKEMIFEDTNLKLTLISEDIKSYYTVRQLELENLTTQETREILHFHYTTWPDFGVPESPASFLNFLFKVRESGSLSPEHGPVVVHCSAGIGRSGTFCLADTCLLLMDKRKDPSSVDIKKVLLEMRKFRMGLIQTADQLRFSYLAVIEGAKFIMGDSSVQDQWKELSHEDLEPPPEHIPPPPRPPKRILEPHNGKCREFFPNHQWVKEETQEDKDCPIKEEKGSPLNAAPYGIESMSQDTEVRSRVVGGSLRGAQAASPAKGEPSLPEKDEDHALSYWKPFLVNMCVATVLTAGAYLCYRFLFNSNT
Method in brief: (§1)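 Enzyme activity (PTP1B or TCPTP) was measured by hydrolysis of p-nitrophenyl phosphate (pNPP), with {4-[4-(4-oxalylphenoxymethyl)-benzyloxy]-phenyl}-oxo-acetic acid as the reference inhibitor. IC50 was derived by regression analysis and reported as mean ± SD of three replications.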

[2] = biological target: T2, Tyrosine-protein phosphatase non-receptor type 2 (Homo sapiens, UniProt P17706); assay: Inhibition of TCPTP by pNPP hydrolase assay; method in brief: as §1
T2 sequence (P17706 whole entry): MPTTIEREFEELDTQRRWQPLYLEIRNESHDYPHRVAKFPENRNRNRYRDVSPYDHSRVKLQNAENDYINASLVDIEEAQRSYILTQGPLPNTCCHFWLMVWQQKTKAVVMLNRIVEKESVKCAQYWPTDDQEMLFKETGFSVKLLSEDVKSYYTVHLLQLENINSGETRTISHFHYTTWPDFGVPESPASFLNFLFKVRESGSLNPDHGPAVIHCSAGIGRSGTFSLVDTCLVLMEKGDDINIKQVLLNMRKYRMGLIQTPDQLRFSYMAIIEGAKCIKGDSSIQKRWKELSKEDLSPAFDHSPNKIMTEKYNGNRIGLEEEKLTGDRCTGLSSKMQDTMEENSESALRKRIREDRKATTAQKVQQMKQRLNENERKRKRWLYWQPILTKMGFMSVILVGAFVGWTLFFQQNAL

[3] = Selectivity ratio of IC50 for TCPTP to IC50 for PTP1B
[4] = biological target: T1, Tyrosine-protein phosphatase non-receptor type 1; assay: Inhibition of PTP1B; method in brief: as §1
[5] = biological target: T3, Tyrosine-protein phosphatase non-receptor type 1 (Homo sapiens) (UniProt P18031); assay: Inhibition of PTP1B at 20 uM by pNPP hydrolase assay
T3 sequence (whole entry): T1 sequence (P18031 whole entry)

| IC50 [1] [µM] | IC50 [2] [µM] | Ratio IC50 [3] | IC50 [4] [µM] | inhibition [5] [%] | Structure (SMILES) |
| --- | --- | --- | --- | --- | --- |
| 0.27 | 0.97 |  |  |  | CC(C)=C[C@@H]1C[C@](O)([C@H]2CC[C@@H]3[C@@H]2CC[C@H]2[C@@]3(C)CC[C@H]3C(C)(C)[C@@H](OC(=O)c4ccc(C(=O)O)cc4)CC[C@]23C)C(=O)O1 |
| 12.7 |  |  |  |  | CC(=O)O[C@H]1CC[C@]2(C)[C@H]3CC[C@H]4[C@@H](CC[C@@H]4[C@@]4(O)C[C@@H](C=C(C)C)OC4=O)[C@]3(C)CC[C@H]2C1(C)C |
| 0.33 | 1.62 | 4.9 |  |  | CC(C)=C[C@@H]1C[C@](O)([C@H]2CC[C@@H]3[C@@H]2CC[C@H]2[C@@]3(C)CC[C@H]3C(C)(C)[C@@H](OC(=O)c4cccc(C(=O)O)c4)CC[C@]23C)C(=O)O1 |
| 4.14 | 11.8 |  |  |  | CCCCC(=O)[C@H]1CC[C@]2(C)[C@H]3CC[C@H]4[C@@H](CC[C@@H]4[C@@]4(O)C[C@@H](C=C(C)C)OC4=O)[C@]3(C)CC[C@H]2C1(C)C |
| 1.7 | 2.26 |  |  |  | CC(C)=C[C@@H]1C[C@](O)([C@H]2CC[C@@H]3[C@@H]2CC[C@H]2[C@@]3(C)CC[C@H]3C(C)(C)[C@@H](OC(=O)c4cccc([N+](=O)[O-])c4)CC[C@]23C)C(=O)O1 |
| 11.6 |  |  |  |  | CC(C)=C[C@@H]1C[C@](O)([C@H]2CC[C@@H]3[C@@H]2CC[C@H]2[C@@]3(C)CC[C@H]3C(C)(C)C(NCc4cc(F)cc(F)c4)CC[C@]23C)C(=O)O1 (some centres undefined) |
| 11.3 |  |  | 15.7 |  | CC(C)=C[C@@H]1C[C@](O)([C@H]2CC[C@@H]3[C@@H]2CC[C@H]2[C@@]3(C)CC[C@H]3C(C)(C)[C@@H](O)CC[C@]23C)C(=O)O1 |
| 1.62 | 2.87 |  |  |  | CC(C)=C[C@@H]1C[C@](O)([C@H]2CC[C@@H]3[C@@H]2CC[C@H]2[C@@]3(C)CC[C@H]3C(C)(C)[C@@H](OC(=O)c4ccc([N+](=O)[O-])cc4[N+](=O)[O-])CC[C@]23C)C(=O)O1 |
| 4.6 | 14.7 |  |  |  | CCC(=O)[C@H]1CC[C@]2(C)[C@H]3CC[C@H]4[C@@H](CC[C@@H]4[C@@]4(O)C[C@@H](C=C(C)C)OC4=O)[C@]3(C)CC[C@H]2C1(C)C |
| 1.42 | 5.1 |  |  |  | CC(C)=C[C@@H]1C[C@](O)([C@H]2CC[C@@H]3[C@@H]2CC[C@H]2[C@@]3(C)CC[C@H]3C(C)(C)[C@@H](OC(=O)c4ccc([N+](=O)[O-])cc4)CC[C@]23C)C(=O)O1 |
| 0.5 | 1.22 |  |  |  | CC(C)=C[C@@H]1C[C@](O)([C@H]2CC[C@@H]3[C@@H]2CC[C@H]2[C@@]3(C)CC[C@H]3C(C)(C)[C@@H](OC(=O)c4ccc(C(=O)O)c([N+](=O)[O-])c4)CC[C@]23C)C(=O)O1 |
| 2.36 | 5.14 |  |  |  | CC(C)=C[C@@H]1C[C@](O)([C@H]2CC[C@@H]3[C@@H]2CC[C@H]2[C@@]3(C)CC[C@H]3C(C)(C)[C@@H](OC(=O)c4ccccn4)CC[C@]23C)C(=O)O1 |
| 1.96 | 3.38 |  |  |  | CC(C)=C[C@@H]1C[C@](O)([C@H]2CC[C@@H]3[C@@H]2CC[C@H]2[C@@]3(C)CC[C@H]3C(C)(C)[C@@H](OC(=O)c4ccccc4[N+](=O)[O-])CC[C@]23C)C(=O)O1 |
| 9.6 |  |  | 5.3 |  | CC(C)=C[C@H]1C[C@@](O)([C@H]2CC[C@@H]3[C@@H]2CC[C@H]2[C@@]3(C)CC[C@H]3C(C)(C)[C@@H](O)CC[C@]23C)C(=O)O1 |
| 6.58 |  |  |  |  | CC(C)=C[C@@H]1C[C@](O)([C@H]2CC[C@@H]3[C@@H]2CC[C@H]2[C@@]3(C)CC[C@H]3C(C)(C)C(NCc4ccc([N+](=O)[O-])cc4)CC[C@]23C)C(=O)O1 (some centres undefined) |
|  |  |  |  | 24 | COc1ccc(CNC2CC[C@]3(C)[C@H]4CC[C@H]5[C@@H](CC[C@@H]5[C@@]5(O)C[C@@H](C=C(C)C)OC5=O)[C@]4(C)CC[C@H]3C2(C)C)cc1 (some centres undefined) |
| 2.08 | 12 |  |  |  | COc1cccc(C(=O)O[C@H]2CC[C@]3(C)[C@H]4CC[C@H]5[C@@H](CC[C@@H]5[C@@]5(O)C[C@@H](C=C(C)C)OC5=O)[C@]4(C)CC[C@H]3C2(C)C)c1 |
| 2.61 | 3.9 |  |  |  | COc1ccc(C(=O)O[C@H]2CC[C@]3(C)[C@H]4CC[C@H]5[C@@H](CC[C@@H]5[C@@]5(O)C[C@@H](C=C(C)C)OC5=O)[C@]4(C)CC[C@H]3C2(C)C)cc1 |
| 13.1 | 34.1 |  |  |  | CC(C)=C[C@@H]1C[C@](O)([C@H]2CC[C@@H]3[C@@H]2CC[C@H]2[C@@]3(C)CC[C@H]3C(C)(C)C(=O)CC[C@]23C)C(=O)O1 |
| 1.9 | 4.05 |  |  |  | COc1ccccc1C(=O)O[C@H]1CC[C@]2(C)[C@H]3CC[C@H]4[C@@H](CC[C@@H]4[C@@]4(O)C[C@@H](C=C(C)C)OC4=O)[C@]3(C)CC[C@H]2C1(C)C |
| 2.75 | 4.15 |  |  |  | CC(C)=C[C@@H]1C[C@](O)([C@H]2CC[C@@H]3[C@@H]2CC[C@H]2[C@@]3(C)CC[C@H]3C(C)(C)[C@@H](C(=O)c4ccccc4)CC[C@]23C)C(=O)O1 |
